This is one part of a sample in which hits are shown more often than they occur.
NALP1 yeast inh: NALP1 inflammasome inhibitors in reconstituted yeast, colorimetric, S. cerevisiae, triplicate retest; S. cerevisiae NALP1/ASC/caspase-1 growth, X-gal OD620, 72 h; inhibition, % at 10 µM; hit rate 0.61% among 280,000; in the data active means inhibition mostly above about 24%, no sharp cut-off; inactive means mostly below about 32%
T cruzi repl: inhibitors of intracellular T. cruzi growth, primary screen, luminescence, NIH3T3 host cells | hit rate 1.4% among 300,000 | T. cruzi beta-gal in NIH3T3, 90 h | inhibition, % (test concentration not listed);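 active means mean inhibition across valid replicates above about 55%, limit read from the data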;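 further: signal also drops with host cell toxicity which is not excluded here; higher percent means less beta-gal luminescence so fewer parasites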
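System: NIH/3T3 fibroblasts plus reporter T. cruzi. Medium: DMEM plus 2% FBS. Probe or stimulus: 5000 reporter trypomastigotes per well. Compound: single 50 nL compound addition per well in DMSO. Incubation: co-culture of at least 90 h after 3 h attachment. Detection: GalScreen β-gal luminescence, detergent lysis, 60 min. Evaluation: parasite load inhibition, %.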
L major viab: Leishmania major promastigote growth inhibition, primary screen; Leishmania major promastigotes, resazurin fluorescence viability; inhibition, % at 10 µM; hit rate 9% among 200,000; AID 1063, 2008; in the data active means inhibition above about 50%;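 further: promastigotes grown with compound for 44 hours at 28 °C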
PolyA inhibitor: polyadenylation inhibitors in yeast reporter cells, primary screen, luminescence, S. cerevisiae | S. cerevisiae SKY197-pL101 polyadenylation reporter, beta-gal luminescence; efflux-impaired pdr1/pdr3 knockout yeast; score 100 = 6 SD above DMSO | activity score, % at 12 µM | hit rate 0.02% among 300,000;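 active means lowest replicate activity score at least 50, where 100 means six control SD above control mean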;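 further: yeast exposed to compound for 9 h at 30 °C; higher score means more reporter readthrough which indicates perturbed polyadenylation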
NALP3 yeast inh: NALP3 inflammasome inhibitors in reconstituted yeast, primary screen, luminescence, uHTS; Yeast reconstituted NLRP3/ASC/caspase-1, beta-gal luminescence, 24 h; inhibition, % at 10 µM; hit rate 0.39% among 330,000; AID 2825, 2010;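 active means inhibition of 50% or more; inactive means inhibition below 50%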
Calb FLC: C. albicans growth inhibition with fluconazole, primary screen, CaCi-2 strain, Alamar Blue fluorescence; C. albicans CaCi-2 + fluconazole, 48 h; growth inhibition, % (test concentration not listed); hit rate 0.57% among 300,000;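 active means growth inhibition above about 58% in most replicates, limit read from the data, passing the limit was not always enough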;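 further: all wells also contain fluconazole at 8 µg/ml as a sub-toxic cotreatment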
Of the large screens only hits and unclear results are named; the others gave an inactive call.

C/C(CC(=O)Nc1ccc(Cl)cc1Cl)=N\NC(=O)c1cnccn1	none (no result: L major viab)
OCC1(CCOc2ccccc2)CCN(C2Cc3ccccc3C2)CC1	L major viab 88, Calb FLC inconclusive
O=C(c1cccnc1)c1cccnc1	none
Cn1c(NC(=O)C[n+]2cc(-c3ccc(Cl)cc3)n3c2CCC3)cc(=O)n(C)c1=O	none
CN(c1ccccc1)S(=O)(=O)c1ccc(Cl)c(C(=O)Nc2nc3ccccc3[nH]2)c1	L major viab 99.2
O=C(Cn1ncc(Cl)c(Cl)c1=O)N1CCN(Cc2ccccc2)CC1	T cruzi repl 67 (no result: NALP3 yeast inh)
Cc1cc(NS(=O)(=O)c2ccc(NC(=O)c3ccc(Cl)cc3[N+](=O)[O-])cc2)no1	none (no result: L major viab, Calb FLC)
Cc1ccc(C(=O)c2ccccc2C(=O)OCC(=O)Nc2ccc(SC(F)F)cc2)cc1	L major viab 66
COc1ccc(OC)c(N(CC(=O)N2CCc3ccccc3C2)S(C)(=O)=O)c1	none
O=C(c1ccc(NC(=S)Nc2ccc(F)cc2F)cc1)N1CCOCC1	none
COc1ccc(-c2cn(-c3ccc(Cl)cc3)c3[n+]2CCCCC3)cc1	T cruzi repl 58 (no result: L major viab)
CCCc1nc2oc3cc(OC)ccc3c(=O)c2c(=O)n1Cc1ccco1	none
Fc1ccc(-c2noc(C3CCN(Cc4cccnc4)CC3)n2)cc1	L major viab 94.0
CN(C)CCCN(C(=O)c1ccc(N2C(=O)CCC2=O)cc1)c1nc2c(F)cccc2s1	T cruzi repl 57.1
CCOC(=O)C1CCN(C2CCN(Cc3nc(-c4ccccc4)no3)CC2)CC1	L major viab 80
Cc1ccc(NC(=O)CSc2nnc(-c3ccncc3)n2N)cc1C	none
COc1ccccc1NC(=S)NCCN1CCOCC1	none
COc1ccc(CCN2C(=O)CC(N3CCN(C/C=C/c4ccccc4)CC3)C2=O)cc1OC (configuration not stated)	none (no result: NALP1 yeast inh, L major viab)
O=C(Cn1cc(S(=O)(=O)Cc2ccccc2)c2ccccc21)Nc1ccccc1	none
COc1ccc2nc(SCC(=O)N(C)C3CCCCC3)[nH]c2c1	none (no result: NALP1 yeast inh, T cruzi repl, L major viab, PolyA inhibitor, Calb FLC)
CC(=O)Oc1ccc2ccccc2c1C(NC(=O)C(C)C)c1cccc([N+](=O)[O-])c1 (configuration not stated)	L major viab 99
O=C(Nc1ccc(N2CCCC2)cc1)C(c1ccccc1)c1ccccc1	none
O=C(Nc1ccc2c(c1)CCC2)c1cc(S(=O)(=O)Nc2ccc(F)cc2)c(Cl)cc1Cl	L major viab 60.0
CN1CCN(CC(=O)NC23CC4CC(CC(C4)C2)C3)CC1	none (no result: NALP1 yeast inh, L major viab)
COc1ccc(-c2cnnn2-c2ccc(NC(=O)c3ccc(S(=O)(=O)N4CCCCC4)cc3)cc2)cc1	L major viab 98.8
COc1ccc(S(=O)(=O)N(CC(=O)NCc2cccnc2)c2ccc(F)cc2)cc1OC	none
O=C1Nc2ccccc2S/C1=C/NCc1ccccc1Cl	none
COc1ccccc1NC(=O)Nc1cc(NC(=O)Nc2ccccc2OC)c(C)nc1C	L major viab 64
Cc1[nH]nc2c1C(c1ccc(F)cc1)C(C#N)=C(N)O2 (configuration not stated)	none
COc1ccccc1NS(=O)(=O)c1cccc(C(=O)N(C)Cc2cccs2)c1	none (no result: L major viab)
Cc1ccc(/C=N/n2cc(-c3ccccc3)[nH]c2=S)s1	NALP1 yeast inh 25
COc1cccc(C2C(C(=O)OCc3ccccc3)=C(C)Nc3ncnn32)c1OC (configuration not stated)	L major viab 90.8
CCOc1ccc(-n2c(SCC(=O)O)nc3sc4c(c3c2=O)CCCC4)cc1	none (no result: L major viab)
Cc1c(C(=O)OC(C)CCN(C)C)oc2ccccc12 (configuration not stated)	T cruzi repl 57, L major viab 85
CCN1CCN(C(=O)CSc2nc(N)cc(N)n2)CC1	none
CC(C(O)c1ccc(O)cc1)N1CCC(Cc2ccccc2)CC1 (configuration not stated)	L major viab 96
Cn1cc(C(=O)N/N=C/C=C/c2ccccc2)ccc1=O	none (no result: NALP1 yeast inh)
CCN(CC)CCn1c(=N)n(CCOc2ccccc2)c2ccccc21	T cruzi repl 69, L major viab 93
C=C(NC(C)=O)c1c(F)cccc1F	none (no result: NALP1 yeast inh, T cruzi repl, L major viab, PolyA inhibitor, Calb FLC)
COc1ccc(C(=O)CCN2CCCCCC2)cc1	L major viab 85
CCOc1ccc(C2=C(C=Nc3c(C)n(C)n(-c4ccccc4)c3=O)C(c3ccc(F)cc3)c3ccccc3O2)cc1 (configuration not stated)	L major viab 57
Cc1cccc(C)c1-n1nnnc1C(C)(C)N1CCN(N=O)CC1	NALP1 yeast inh 37.4 (no result: L major viab)
CCCCC(CC)C(=O)Nc1cc(C(=O)NCCC)ccc1N1CCC2(CC1)CC(c1cccc(Br)c1)=NO2 (configuration not stated)	none (no result: NALP1 yeast inh, L major viab)
O=c1[nH]c(Nc2ccc3c(c2)OCCO3)nnc1Cc1ccccc1	Calb FLC 120.2
O=C/C(=C\Nc1ccccn1)c1nc2ccccc2o1	L major viab 73
Cc1cccc(N2C(=O)CSC2c2cccnc2)c1 (configuration not stated)	none
CC(C)C(=O)Nc1cccc(S(=O)(=O)c2cccc(NC(=O)C(C)C)c2)c1	L major viab 66
CC1CCCCN1CCCNC(=O)c1ccc2c(=O)n(CCc3ccccc3)c(=O)[nH]c2c1 (configuration not stated)	none
O=C(Nc1nnc(-c2ccccn2)o1)c1cccc(Cl)c1	L major viab 51
CCOc1ccc(C(=O)CCN2CCCCC2)cc1	none
COc1cccc(NC(=O)CCN2C(=O)c3ccc([N+](=O)[O-])cc3C2=O)c1	none
CCN(c1ccccc1)S(=O)(=O)c1ccc(C(C(=O)OC)C(=O)OC)c([N+](=O)[O-])c1	L major viab 99
COc1ccc(CN(C)C(C)C(=O)N(C)CC(=O)Nc2ccc(C)cc2)cc1F (configuration not stated)	none (no result: NALP1 yeast inh, T cruzi repl, L major viab, PolyA inhibitor, Calb FLC)
O=S(=O)(c1ccccc1)c1ncc(C(F)(F)F)cc1O	none
COc1ccccc1N1CCN(C(CNS(=O)(=O)c2ccccc2)c2cccnc2)CC1 (configuration not stated)	L major viab 93
CCOc1ccccc1N(C)C(=O)c1cc2c(=O)n(CC)c3ccccc3c2s1	T cruzi repl 62 (no result: NALP1 yeast inh, L major viab)
CN1CCN(C(CNS(=O)(=O)c2ccc(F)cc2)c2cccnc2)CC1 (configuration not stated)	none
CC(=O)C1=C(O)C(=O)N(c2ccc(Br)cc2)C1c1ccc(Br)cc1 (configuration not stated)	none (no result: L major viab)
Cc1cc(NC(=S)N(CCN2CCCCC2)Cc2ccco2)ccc1Cl	none
COc1cccc(COC(=O)C2CCN(S(=O)(=O)c3ccc(F)cc3)CC2)c1OC	none (no result: NALP1 yeast inh, T cruzi repl, L major viab, PolyA inhibitor, Calb FLC)
CC1CN(C(=O)c2ccccc2)C(=Nc2cccc(S(=O)(=O)N(C)C)c2)S1 (configuration not stated)	L major viab 82.8
CCOc1ccc(NC(=S)N(CCc2c(C)[nH]c3ccc(C)cc23)Cc2cccnc2)cc1	L major viab 99.8

Source: PubChem (several laboratories)
